Screening data: PubChem, several laboratories
LANA DNA inh = inhibitors of KSHV LANA C-terminal domain DNA binding; MBP-C-LANA/FAM-LBS DNA binding, fluorescence polarization; inhibition, % at 9 µM; actives 0.078% (n = 340,000); AID 504423;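 active = highest replicate inhibition at or above 60% at 9 µM, even if other replicates fall short; inactive = all replicates below 60% inhibition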;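 note: 0% = neutral control wells and 100% = 4 µM acridine orange control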
cardiac RTF act = cardiac RTF calcium sensitization; IANBD-labeled TnC RTF fluorescence at EC20 calcium; 0% EC20 calcium, 100% full calcium; actives 0.24% (n = 340,000); activation, % at 7.2 µM; P19429+P45379;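 active = activation above the mean over all tested compounds plus 3 SD, cut at about 30% in these data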;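 note: rise in fluorescence read as greater calcium sensitivity of cardiac thin filaments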
CAL PDZ FP-1 = inhibitors of human CAL PDZ peptide binding. Q9HD26. purified CAL PDZ, TMR-peptide fluorescence polarization, 1 h. inhibition, % at 24.9 µM. actives 0.92% (n = 300,000);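 active = mean inhibition of at least 30% with at least half of replicates also reaching 30%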;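 note: 0% = DMSO neutral control and 100% = excess unlabeled competitor peptide PRC23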
RTF Ca sens inh = cardiac RTF calcium desensitization | IANBD-labeled cardiac RTF, Ca2+ fluorescence | inhibition, % at 7.15 µM | actives 0.12% (n = 340,000) | AID 493244;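 active = inhibition above the mean inhibition of all tested compounds plus 3 SD, cut at about 17% in these data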;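 note: assay run at fixed EC70 calcium of 1.6 mM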
Keap1-Nrf2 PPI = Keap1-Nrf2 (human) interaction inhibition; actives 0.15% (n = 340,000); Keap1 Kelch-Nrf2 peptide fluorescence polarization, 1536-well; Q14145; inhibition, % at 9.4 µM; AID 504523; in the data active = inhibition above about 12%;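 note: human Keap1 Kelch domain with fluorescein labeled Nrf2 9mer peptide probe; 0% = neutral control wells and 100% = peptide positive control; higher means more block of Keap1 binding to Nrf2 peptide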
Target sequence (Q14145 whole entry, looked up, the tested form may be a part): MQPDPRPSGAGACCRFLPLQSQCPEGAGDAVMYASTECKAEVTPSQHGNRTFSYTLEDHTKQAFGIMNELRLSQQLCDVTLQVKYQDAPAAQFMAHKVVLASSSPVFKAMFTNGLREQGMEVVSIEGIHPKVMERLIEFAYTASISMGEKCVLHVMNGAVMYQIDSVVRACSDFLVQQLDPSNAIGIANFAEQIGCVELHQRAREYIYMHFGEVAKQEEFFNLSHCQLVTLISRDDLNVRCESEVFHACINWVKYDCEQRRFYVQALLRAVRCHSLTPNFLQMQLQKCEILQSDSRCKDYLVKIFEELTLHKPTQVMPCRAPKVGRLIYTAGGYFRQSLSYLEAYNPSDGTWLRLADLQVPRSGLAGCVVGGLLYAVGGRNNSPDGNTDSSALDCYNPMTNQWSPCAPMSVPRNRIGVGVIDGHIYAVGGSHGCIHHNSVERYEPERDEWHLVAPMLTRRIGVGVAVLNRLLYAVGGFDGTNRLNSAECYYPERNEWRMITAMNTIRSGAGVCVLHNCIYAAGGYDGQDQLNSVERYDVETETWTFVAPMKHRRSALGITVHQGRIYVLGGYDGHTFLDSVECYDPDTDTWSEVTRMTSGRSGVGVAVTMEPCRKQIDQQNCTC
CAL PDZ FP-2 = inhibitors of human CAL PDZ peptide binding; AID 504414; purified CAL PDZ, TMR-peptide fluorescence polarization, 1 h; actives 0.02% (n = 330,000); inhibition, % at 20 µM; Q9HD26;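 active = highest replicate inhibition of at least 40%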;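 note: plate controls were DMSO neutral control wells for no effect and unlabeled competitor peptide control wells for full effect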
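Test system: tagged CAL PDZ domain / Buffer or medium: sodium phosphate/NaCl buffer pH 7.4 with TCEP, IgG, Thesit / Reagent: TMR-labelled reporter peptide T*-PRC34 bound in PDZ groove / Compound dosing: single point, 20 µM / Schedule: 1 h incubation at room temperature before polarization reading / Technique: fluorescence polarization (mP) / Benchmarks: unlabelled peptide, DMSO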
Numbers without * were called inactive; x = not tested or not shown; + = active, no number. A selection: hits, their analogues and other compounds. The true share with any hit is near 1.3%.

SMILES	LANA DNA inh	cardiac RTF act	CAL PDZ FP-1	RTF Ca sens inh	Keap1-Nrf2 PPI	CAL PDZ FP-2
CC(=O)Nc1ccc(S(=O)(=O)N(C)CC(=O)OCC(=O)N(CC(C)C)C2CCS(=O)(=O)C2)cc1 (centres undefined)	1	1	-1	4	1	1
Nc1c(-c2ccsc2)cnc2ncnn12	1	-4	-1	2	-3	-2
CC(=O)NC1C(=O)N(CCN2CCOCC2)c2ccc(Cl)cc21 (centres undefined)	-4	-1	11	-7	-3	25
Cc1ccc(-c2nn(CCC#N)cc2C=C(C#N)C#N)cc1	-1	-4	-1	8	-5	-3
Cc1ccc(C(C)(C)C)cc1S(=O)(=O)N1CCC(C(=O)N2CCN(c3ccc(O)cc3)CC2)CC1	2	-3	0	1	3	0
CC(C)CN(C(=O)CCNC(=O)c1ccccc1Cl)C1CCS(=O)(=O)C1 (centres undefined)	1	-5	4	-4	-4	0
CCCCCCn1cc(C(=O)O)c(=O)c2cc(F)c(N3CCN(C)CC3)cc21	-1	4	30*	-1	0	-1
COCCn1c(=O)[nH]c2cc(C(=O)Nc3nnc(C)s3)ccc21	1	-8	-6	-1	0	1
CC[n+]1c(/C=C/C=C/N(C(C)=O)c2ccccc2)sc2ccccc21	-21	421*	-10	-431	-341	-11
O=C1CC(c2ccc3c(c2)OCCO3)Oc2ccc([N+](=O)[O-])cc21 (centres undefined)	-2	0	79*	-6	-6	0
O=C(CCCCn1c(=O)[nH]c2ccccc2c1=O)NCCC1=CCCCC1	2	2	83*	-8	3	-1
COc1ccccc1/C=C/C=N/NC(=O)c1cc(-c2ccc(C)o2)[nH]n1	1	-1	62*	-8	1	-4
CCCc1ccc(-c2csc(NC(=O)C3=COCCO3)n2)cc1	9	-7	-127	1	-1	-2
COc1cccc(NC(=O)c2cncs2)c1	0	2	-3	-9	4	0
COc1ccc(CN(C)C(=O)CNC(=O)CNC(=O)c2ccc(Cl)cc2Cl)cc1F	-2	-1	+	-13	-4	-1
CCC(CO)Oc1cc(NC(=O)c2ccc([N+](=O)[O-])cc2)c2ncn(C(C)C)c2c1 (centres undefined)	0	8	-5	-7	-3	2
CN1C[C@@H]2C(c3ccccc3)C3(c4ccc(C#N)cc4)CC2(C3)[C@H]1c1ccccc1 (some centres undefined)	-1	0	-2	0	-3	-1
COc1ccc(OC)c(-c2oc3ccccc3c(=O)c2O)c1	0	2	-6	-3	1	-2
CCCN(CCC)C(=O)c1ccc2c(c1)N(CC)C(=O)c1ccccc1S2(=O)=O	-3	1	-6	-4	2	-2
Cc1cccc(-c2ncc(CN3CCCC(CO)(Cc4cccc(Cl)c4)C3)cn2)c1 (centres undefined)	-2	5	57*	-13	-12	16
COCCn1c(SCC(=O)NCc2ccc3c(c2)OCO3)nnc1-c1c[nH]c2ccccc12	0	6	64*	1	-1	-1
Cc1ccc2nc(NS(=O)(=O)c3cn(C)nc3C)sc2c1	0	-3	1	0	-1	-1
O=C(COC(=O)c1cc(=O)c2ccccc2o1)NCc1ccccc1	0	-5	50*	4	-3	-1
COc1cccc2c1C(=O)c1c(O)c3c(c(O)c1C2=O)CC(O)(C(C)=O)CC3OC1CC(O)C(O)C(C)O1 (centres undefined)	110*	223*	-1	-300	20*	11
CCC1(c2ccccc2)NC(=O)N(CC(=O)NC2CCCCCC2)C1=O (centres undefined)	0	-1	-5	-12	0	-1
SMILES	LANA DNA inh	cardiac RTF act	CAL PDZ FP-1	RTF Ca sens inh	Keap1-Nrf2 PPI	CAL PDZ FP-2
O=C(C=C1CCN(c2ncc(C(F)(F)F)cc2Cl)CC1)NNC(=O)Nc1ccc(Cl)cc1	1	0	74*	-3	3	5
CCn1nnc(NC(=O)Cc2ccc(Cl)cc2)n1	-2	6	102*	6	2	-1
CCOC(=O)C1C(=O)C=C(c2ccc(C)cc2)CC1c1ccccc1 (centres undefined)	-1	4	1	-9	4	-3
O=C(CS(=O)(=O)Cc1ccccc1)N1CCN(c2ccccc2F)CC1	1	0	-26	-4	3	0
COc1ccc2[nH]cc(CC(=O)O)c2c1	0	-1	3	1	-2	0
COc1ccc(N2CC(C(=O)N3CCC(c4nc5ccccc5[nH]4)CC3)CC2=O)cc1 (centres undefined)	-2	-4	x	-5	-2	0
O=C(NC1CCCN(c2ccc(C(F)(F)F)cn2)C1)c1cc(Cl)ccc1F (centres undefined)	0	4	-8	-4	0	0
Cn1cc(/C=C2\SC(=S)N(N3CCOCC3)C2=O)c2ccccc21	-4	18	x	-9	1	0
CCn1c(=S)[nH]c2sc3c(c2c1=O)CCCC3	-1	-1	x	-4	1	-1
COc1ccc(NS(=O)(=O)c2ccc(O)c(C(=O)OCC(=O)N3CCCCC3)c2)cc1	1	4	39*	-12	3	-1
O=C(c1cccc(NS(=O)(=O)c2ccccc2)c1)N1CCN(c2ccccc2)CC1	-1	-5	-4	-5	1	-2
CC(C)(C)c1cc[n+](-c2nc([O-])sc2C=O)cc1	3	-3	-2	6	8	-2
CC(C)NC(=O)COc1coc(CN2CCN(c3ccccc3F)CC2)cc1=O	1	3	60*	-10	4	-1
COc1ccc(CN2C(=O)c3cccnc3C2=O)cc1S(=O)(=O)N(C)c1cccc(C)c1	-1	-2	47*	-4	3	0
CC[C@]12c3[nH]c4ccccc4c3CCN1C(=O)C(CC(=O)NCCC1=CCCCC1)C[C@@H]2C(=O)N1CCN(C(=O)C2CC2)CC1 (some centres undefined)	0	-6	-3	-6	-3	0
COC(=O)c1c(NC(=O)CS(=O)(=O)c2ccccc2)sc(C)c1C	0	0	45*	-3	-1	-2
Cc1cccc(C)c1NC(=S)NC(C)(C)CO	-1	7	79*	1	-1	-1
